Experiments:
Glutamate NMDA receptor [1] = assay: Displacement of [3H]-MK-801 from rat cortical membranes NMDA receptor by beta counting analysis in absence of spermine
Method in brief: (§1)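 Membranes from rat frontoparietal cortex and hippocampus, prepared in 50 mM Tris acetate pH 7.0. 5 nM [3H]MK-801 was incubated with membranes (~1 mg wet tissue) for 3 h at 23 °C in 10 mM Tris acetate pH 7.0 with 10 µM glutamate and glycine, in triplicate, with or without 30 µM spermine. Compounds were tested at 3–4 concentrations. Nonspecific binding was set with 100 µM (S)-ketamine. Bound ligand was filtered and scintillation-counted. Spermine sensitivity = IC50 (with spermine)/IC50 (without).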

Glutamate NMDA receptor [2] = assay: Displacement of [3H]-MK-801 from rat cortical membranes NMDA receptor by beta counting analysis in presence of 30 uM spermine; method in brief: as §1
[3] = target: Glutamate NMDA receptor (Rattus norvegicus) (UniProt P35439+Q00959+Q00960+Q00961+Q62645+Q8VHN2+Q9R1M7); assay: Ratio of IC50 for displacement of [3H]-MK-801 from rat cortical membranes NMDA receptor in presence of 30 uM spermine to IC50 for displacement of [3H]-MK-801 from rat cortical membranes NMDA receptor in absence of 30 spermine; method in brief: as §1
Glutamate NMDA receptor [4] = assay: Displacement of [3H]-ifenprodil from rat cortical membranes NMDA receptor by beta counting analysis in absence of spermine

IC50 (Glutamate NMDA receptor [1]) [µM]	IC50 (Glutamate NMDA receptor [2]) [µM]	Ratio IC50 [3]	IC50 (Glutamate NMDA receptor [4]) [µM]	SMILES
10	148	17	77.7	N=C(N)c1ccc(NCCCNc2ccc(C(=N)N)cc2)cc1
2.01	50.7	30.2	0.76	N=C(N)c1ccc(NCCNc2ccc(C(=N)N)cc2)cc1
0.24	1.32	6.28	0.41	Cc1ccc(S(=O)(=O)N(CCOc2ccc(C(=N)N)cc2)CCOc2ccc(C(=N)N)cc2)cc1
	245	32.9	960	NCCCCCCCCCCCCN
6.94	74.9	10.8	49.4	CC(C)NC(=N)c1ccc(NC(=O)c2cccc(C(=O)Nc3ccc(C(=N)NC(C)C)cc3)n2)cc1
0.79	6.7	9.04	3.97	N=C(N)c1ccc(OCc2cccc(COc3ccc(C(=N)N)cc3)c2)cc1
230	675	2.81	54.5	N=C(N)c1ccc(NC(=O)CCCC(=O)Nc2ccc(C(=N)N)cc2)cc1
1.46	5.54	4	1.42	N=C(N)c1ccc(OCc2ccccc2COc2ccc(C(=N)N)cc2)cc1
3.18	85.3	30.2	7.14	CN(CCNc1ccc(C(=N)N)cc1)c1ccc(C(=N)N)cc1
0.25	5.47	20.4	19.1	N=C(N)c1ccc(N2CCCN(c3ccc(C(=N)N)cc3)CC2)cc1
0.52	6.1	15.1	49.3	NCCCCCCCCc1ccc(CCCCN)s1
5.24	25.7	5.25	10.8	N=C(N)c1ccc(OCc2ccc(COc3ccc(C(=N)N)cc3)cc2)cc1
7.26	31.1	4.37		N=C(N)c1ccc(NCCCCCCCCNc2ccc(C(=N)N)cc2)cc1
41.2	427	9.72		N=C(NCCCO)c1ccc(N2CCCN(c3ccc(/C(N)=N/CCCO)cc3)CC2)cc1
8.13	85.7	10.6		N=C(NC1CCCC1)c1ccc(N2CCCN(c3ccc(C(=N)NC4CCCC4)cc3)CC2)cc1
17.7	389	25.3		CC(C)/N=C(\N)c1ccc(N2CCCN(c3ccc(/C(N)=N/C(C)C)cc3)CC2)cc1
152	153	1.01		N=C(N)c1ccc(NC(=O)c2ccc(C(=O)Nc3ccc(C(=N)N)cc3)o2)cc1
2.61	48.1	19.3	13	CCN(CCNc1ccc(C(=N)N)cc1)c1ccc(C(=N)N)cc1
26.5	111	4.25		N=C(N)c1ccc(NC(=O)CCCCCCCC(=O)Nc2ccc(C(=N)N)cc2)cc1

IC50 (Glutamate NMDA receptor [1]) [µM]	IC50 (Glutamate NMDA receptor [2]) [µM]	Ratio IC50 [3]	IC50 (Glutamate NMDA receptor [4]) [µM]	SMILES
4.55	84.2	17.2		N=C(N)c1ccc(NCCCCNc2ccc(C(=N)N)cc2)cc1
9.9	34.2	4.63		N=C(N)c1ccc(-c2ccc(-c3ccc(C(=N)N)cc3)c(F)c2)cc1
26.8	30	1.24		N=C(N)c1ccc(-c2ccc(-c3ccc(-c4ccc(C(=N)N)cc4)nc3)cn2)cc1
2.19	18.4	10.1	7.29	N=C(N)c1ccc(COc2ccccc2OCc2ccc(C(=N)N)cc2)cc1
3.08	70.7	26.2	17	N=C(N)c1ccc(N2CCN(c3ccc(C(=N)N)cc3)CC2)cc1
5.01	11.7	4.26		N=C(N)c1ccc(-c2ccc(-c3ccc(-c4ccc(C(=N)N)o4)s3)s2)o1
9.25	159	19.3		N=C(NC1CCCC1)c1ccc(N2CCN(c3ccc(C(=N)NC4CCCC4)cc3)CC2)cc1
53.9	52.9	0.96		N=C(N)c1ccc(NC(=O)c2ccc(C(=O)Nc3ccc(C(=N)N)cc3)cc2)cc1
1.14	13.8	11.8	9.16	CCN(CCN(CC)c1ccc(C(=N)N)cc1)c1ccc(C(=N)N)cc1
22.9	170	7.25		N=C(N)c1ccc(NC(=O)CCCCCCC(=O)Nc2ccc(C(=N)N)cc2)cc1
15.9	371	21.8		CCCNC(=N)c1ccc(N2CCN(c3ccc(C(=N)NCCC)cc3)CC2)cc1
4.37	23.9	5.26		N=C(N)c1ccc(NCCCCCCNc2ccc(C(=N)N)cc2)cc1
10.3	139	16		CCCC/N=C(/N)c1ccc(N2CCN(c3ccc(/C(N)=N\CCCC)cc3)CC2)cc1
2.71	54.5	20.9	16.9	CN(CCN(C)c1ccc(C(=N)N)cc1)c1ccc(C(=N)N)cc1
34.6	562	16.8		CC(C)(C)/N=C(\N)c1ccc(N2CCCN(c3ccc(/C(N)=N/C(C)(C)C)cc3)CC2)cc1
6.43	106	15.1		c1cc(N2CCN(c3ccc(C4=NCCN4)cc3)CC2)ccc1C1=NCCN1
4.6	196		24.4	NC(N)=NCCCCN=C(N)N [ARCAINE]
58.2	70.9	1.22	> 100	N=C(N)c1ccc(NC(=O)c2cccc(C(=O)Nc3ccc(C(=N)N)cc3)n2)cc1

SMILES	IC50 (Glutamate NMDA receptor [1]) [µM]	IC50 (Glutamate NMDA receptor [2]) [µM]	Ratio IC50 [3]	IC50 (Glutamate NMDA receptor [4]) [µM]
N=C(N)c1ccc(OC(=O)c2ccc(C(=O)Oc3ccc(C(=N)N)cc3)cc2)cc1 [BIS(4-CARBAMIMIDOYLPHENYL)TEREPHTHALATE]	10.8	46.6	3.98	27
CN(CCCN(C)c1ccc(C(=N)N)cc1)c1ccc(C(=N)N)cc1	1.84	24.7	14.7	31.2

Source: ChEMBL document CHEMBL3593210, “Pentamidine analogs as inhibitors of [(3)H]MK-801 and [(3)H]ifenprodil binding to rat brain NMDA receptors” (Bioorg Med Chem, 2015)
